Reference: ChEMBL document CHEMBL1124639, “Synthesis and in vitro pharmacology of arpromidine and related phenyl(pyridylalkyl)guanidines, a potential new class of positive inotropic drugs” (J Med Chem, 1989)

How the values were obtained:
[1] = target: Histamine H1 receptor (Cavia porcellus, UniProt P31389); experiment: Antagonist activity at histamine H1 receptor against histamine in isolated ileum of guinea pig.; assay type: functional, tissue-based; settings: read-out: pA2 (converted)
How it was run: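 Isolated guinea pig ileum contracted by histamine, with histamine dihydrochloride as the standard agonist in cumulative dose-response curves. pA2 was derived. For compounds that depressed the histamine maximum at 10 µM, -log KB was taken at 3 µM antagonist from log(DR-1) = log[ant.] - log KB.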

[2] = species: Cavia porcellus; experiment: Relative potency with impromidine (100%) in isolated perfused guinea pig heart; assay type: functional
How it was run: (§1)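 Langendorff-perfused isolated guinea pig heart. Compounds were given as a bolus injected into the perfusion stream, with impromidine as reference. Net increases in LV dp/dtmax, heart rate and coronary flow were expressed against impromidine = 100% in a control group (n = 6 each). Relative potency was taken from molar ED50 ratios versus impromidine = 100%.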

[3] = species: Cavia porcellus; experiment: Chronotropic effect assessed from maximal increase in delta LV (dp/dtmax) in isolated perfused guinea pig heart; assay type: functional; settings: in the assay text read “Inotropic effect” for “Chronotropic effect”; how it was run: as §1
[4] = species: Cavia porcellus; experiment: Increase in coronary flow with maximal inotropic response in isolated perfused guinea pig heart; assay type: functional; parameters: unit not given beside the values; how it was run: as §1
[5] = species: Cavia porcellus; experiment: Increase in heart rate with maximal inotropic response in isolated perfused guinea pig heart; assay type: functional; parameters: unit not given beside the values; how it was run: as §1
[6] = target: Histamine H2 receptor (Cavia porcellus) (UniProt P47747); experiment: Agonistic activity relative to histamine on electrically stimulated papillary muscle of guinea pig; assay type: functional, tissue-based; settings: Muscle tissue
How it was run: (§2)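 Isolated right-ventricular papillary muscle from guinea pig, electrically paced at 1 Hz with 1 ms pulses, in Krebs-Henseleit solution gassed with O2/CO2 95:5 at 32.5 °C. Compounds were tested as hydrohalide salts. Cumulative concentration-response curves of contractile force were run against histamine as the standard agonist. […] relative potency were taken from pD2, with histamine maximum = 1.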

[7] = target: Histamine H2 receptor (Cavia porcellus) (UniProt P47747); experiment: Intrinsic activity (as a measure of agonism) on electrically stimulated papillary muscle of guinea pig; assay type: functional, tissue-based; settings: Muscle tissue; how it was run: as §2
[8] = target: Histamine H2 receptor (Cavia porcellus) (UniProt P47747); experiment: Histamine H2 receptor agonism relative to histamine on isolated guinea pig right atrium; assay type: functional, tissue-based; settings: Cardiac atrium
How it was run: (§3)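 Spontaneously beating isolated guinea pig right atrium with a positive chronotropic read-out. Cumulative concentration-response curves were run against histamine dihydrochloride as the standard. Incubation after each concentration was usually 25 min, adjusted until equilibrium. H2 selectivity was checked with cimetidine (10 µM and 1 µM) and metoprolol (1 µM). Potency relative to histamine = 1 was calculated from mean pD2 values.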

[9] = target: Histamine H2 receptor (Cavia porcellus) (UniProt P47747); experiment: Potency relative to histamine calculated from mean pD2 value in guinea pig right atrium.; assay type: functional, tissue-based; settings: Cardiac atrium; how it was run: as §3
[10] = target: Histamine H2 receptor (Cavia porcellus) (UniProt P47747); experiment: Histamine H2 receptor agonistic activity (as a measure of agonism) at the isolated right atrium of guinea pig, activity relative to histamine.; assay type: functional, tissue-based; settings: Cardiac atrium; how it was run: as §3
[11] = target: Histamine H2 receptor (Cavia porcellus) (UniProt P47747); experiment: Potency at H2 receptor compared to histamine from mean pD2 value in right atrium of guinea pig; assay type: functional, tissue-based; settings: Cardiac atrium; how it was run: as §3
[12] = target: Histamine H2 receptor (Cavia porcellus) (UniProt P47747); experiment: H2 receptor agonistic activity in isolated right atrium of guinea pig compared to histamine; assay type: functional, tissue-based; settings: Cardiac atrium; how it was run: as §3
[13] = target: Histamine H2 receptor (Cavia porcellus) (UniProt P47747); experiment: H2 receptor agonist activity relative to histamine on isolated right atrium of guinea pig; assay type: functional, tissue-based; settings: Cardiac atrium; how it was run: as §3

Chain of Histamine H2 receptor (Cavia porcellus) (P47747 whole entry): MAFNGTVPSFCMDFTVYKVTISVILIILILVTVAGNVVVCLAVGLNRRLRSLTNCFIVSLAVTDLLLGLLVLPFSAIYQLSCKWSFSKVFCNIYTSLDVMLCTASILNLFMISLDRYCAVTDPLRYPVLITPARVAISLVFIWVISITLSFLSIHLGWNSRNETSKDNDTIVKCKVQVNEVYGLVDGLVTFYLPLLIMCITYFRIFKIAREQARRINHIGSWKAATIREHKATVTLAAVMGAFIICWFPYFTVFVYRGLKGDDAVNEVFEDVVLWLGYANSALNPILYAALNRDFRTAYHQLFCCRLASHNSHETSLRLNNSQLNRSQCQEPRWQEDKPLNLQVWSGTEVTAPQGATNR
Chain of Histamine H1 receptor (P31389 whole entry): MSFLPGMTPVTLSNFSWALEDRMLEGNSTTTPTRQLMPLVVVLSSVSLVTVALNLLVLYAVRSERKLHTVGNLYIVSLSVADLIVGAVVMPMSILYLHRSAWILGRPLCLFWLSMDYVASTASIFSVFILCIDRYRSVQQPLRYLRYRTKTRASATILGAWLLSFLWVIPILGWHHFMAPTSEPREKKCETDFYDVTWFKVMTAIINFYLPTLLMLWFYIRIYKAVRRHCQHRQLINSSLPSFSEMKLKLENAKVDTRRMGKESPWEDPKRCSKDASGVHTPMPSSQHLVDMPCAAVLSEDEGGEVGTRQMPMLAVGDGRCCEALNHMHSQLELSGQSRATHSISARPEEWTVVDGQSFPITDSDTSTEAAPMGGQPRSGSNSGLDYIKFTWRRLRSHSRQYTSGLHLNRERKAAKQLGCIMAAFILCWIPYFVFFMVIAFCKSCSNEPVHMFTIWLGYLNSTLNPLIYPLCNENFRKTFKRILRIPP

Kb [1] [nM]	pD2 [6]	Intrinsic activity [7]	pD2 [8]	Relative potency [9]	Intrinsic activity [10]	Relative potency [11]	Intrinsic activity [12]	pD2 [13]	Structure (SMILES)	Relative potency [2]	Delta LV [3]	Delta coronary flow [4]	Delta heart rate [5]
22.4									NC(=NCCC(c1ccc(F)cc1)c1ccccn1)NCCCc1cnc[nH]1 (stereo unspecified) [ARPROMIDINE]				
									Cc1[nH]cnc1CSCCNC(=N)NCCCc1c[nH]cn1 [IMPROMIDINE]	100	100	100	100
282	7.23	0.9	7.76	57.5	0.9				N=C(NCCCc1c[nH]cn1)NCCC(c1ccc(C(F)(F)F)cc1)c1ccccn1 (stereo unspecified)				
34.7	7.45	0.7	7.73	53.7	1				N=C(NCCCc1c[nH]cn1)NCCC(c1ccccc1)c1ccc(F)cc1 (stereo unspecified)				
148	7.15	1	7.71	51.3	1				Cc1ccc(C(CC/N=C(\N)NCCCc2c[nH]cn2)c2ccccn2)cc1 (stereo unspecified)	138	96	59	77
389			6.9	7.9	1				N=C(NCCCc1c[nH]cn1)NCCC(c1ccccn1)c1ccccn1				
269	7	0.5	7.44	27.5	1				COc1ccc(C(CC/N=C(\N)NCCCc2c[nH]cn2)c2ccccn2)cc1 (stereo unspecified)				
1700			6.91	8.1	0.9				N/C(=N\CCC(c1cccc([N+](=O)[O-])c1)c1ccccn1)NCCCc1c[nH]cn1 (stereo unspecified)				
46.8			6.87	7.4	0.9				N=C(NCCCc1c[nH]cn1)NCCCC(c1ccc(F)cc1)c1ccccn1 (stereo unspecified)				
525	7.44	0.7	7.43	26.9	1				N=C(NCCCc1c[nH]cn1)NCCC(c1cccc(C(F)(F)F)c1)c1ccccn1 (stereo unspecified)				
	7.94	0.8	8.01	102	1				N=C(NCCCc1c[nH]cn1)NCCC(c1ccc(F)cc1)c1ccccn1 (stereo unspecified) [ARPROMIDINE]	146	97	143	57
288			7.72	52.5	0.9				N=C(NCCCc1c[nH]cn1)NCCC(c1ccccn1)c1ccc(Cl)cc1Cl (stereo unspecified)				
141			6.17	1.5	0.8				N=C(NCCCc1c[nH]cn1)NCCC(Cc1ccccc1)c1ccc(F)cc1 (stereo unspecified)				
120	6.97	0.4	7.48	30.2	1				N=C(NCCCc1c[nH]cn1)NCCC(c1ccc(Br)cc1)c1ccccn1 (stereo unspecified)	61	93	155	101
79.4	7.54	0.8	8.19	155	1				N=C(NCCCc1c[nH]cn1)NCCC(c1ccc(Cl)c(Cl)c1)c1ccccn1 (stereo unspecified)	221	121	128	62
115			7.42	26.3	0.9				N/C(=N\CCC(O)(c1ccc(F)cc1)c1ccccn1)NCCCc1c[nH]cn1 (stereo unspecified)				

Kb [1] [nM]	pD2 [6]	Intrinsic activity [7]	pD2 [8]	Relative potency [9]	Intrinsic activity [10]	Relative potency [11]	Intrinsic activity [12]	pD2 [13]	Structure (SMILES)	Relative potency [2]	Delta LV [3]	Delta coronary flow [4]	Delta heart rate [5]
			6.61	4.1	1				N=C(NCCCc1c[nH]cn1)NCCCC(c1ccccc1)c1ccccn1 (stereo unspecified)				
347			7.47	29.5	1				N=C(NC/C=C(\c1ccc(F)cc1)c1ccccn1)NCCCc1c[nH]cn1				
195	6.03	0.6	7.46	28.8	1				N=C(NCCCc1c[nH]cn1)NCCC(c1ccccc1)c1ccc(Cl)c(Cl)c1 (stereo unspecified)				
513						22.4	0.9	7.35	N=C(NCCCc1c[nH]cn1)NCCC(c1ccccn1)c1ccccc1Cl (stereo unspecified)				
1100			5.4	0.25	0.8				CN(CCC(c1ccc(F)cc1)c1ccccn1)C(=N)NCCCc1c[nH]cn1 (stereo unspecified)				
275	7.91	0.8	8.05	112	1				N=C(NCCCc1c[nH]cn1)NCCC(c1cc(F)cc(F)c1)c1ccccn1 (stereo unspecified)	244	129	182	79
45.7			7.16	14.5	1				N=C(NCCCc1c[nH]cn1)NCCC(c1ccccn1)c1cccs1 (stereo unspecified)				
	7.91	0.8	8.09	123	1				N=C(NCCCc1c[nH]cn1)NCCC(c1ccc(F)cc1)c1cccnc1 (stereo unspecified)				
3310			6.35	2.2	1				N=C(NCCCc1c[nH]cn1)NCC(c1ccccc1)c1ccccn1 (stereo unspecified)				
437			7.46	28.8	1				N=C(NCCCc1c[nH]cn1)NCCC(c1ccccn1)c1ccccc1F (stereo unspecified)				
77.6	7.39	0.8	7.84	69.2	1				N=C(NCCCc1c[nH]cn1)NCCC(c1ccc(Cl)cc1)c1ccccn1 (stereo unspecified)	90	91	103	62
851			7.38	24	0.9				N/C(=N\CCC(c1cccc(N)c1)c1ccccn1)NCCCc1c[nH]cn1 (stereo unspecified)				
	7.71	0.6	7.94	87.1	1				N=C(NCCCc1c[nH]cn1)NCCC(c1cccc(Cl)c1)c1ccccn1 (stereo unspecified)	199	103	79	96
43.7			7.37	23.4	1				N=C(NCCCc1c[nH]cn1)NCCC(c1cc(Cl)cc(Cl)c1)c1ccccn1 (stereo unspecified)				
158	7.79	0.5	7.88	75.9	1				N=C(NCCCc1c[nH]cn1)NCCC(c1cccc(F)c1)c1ccccn1 (stereo unspecified)				

Structure (SMILES)	Kb [1] [nM]	pD2 [6]	Intrinsic activity [7]	pD2 [8]	Relative potency [9]	Intrinsic activity [10]	Relative potency [11]	Intrinsic activity [12]	pD2 [13]	Relative potency [2]	Delta LV [3]	Delta coronary flow [4]	Delta heart rate [5]
N=C(NCCCc1c[nH]cn1)NCCSC(c1ccccc1)c1ccccn1 (stereo unspecified)				6.6	4	1							
